In ChEMBL document CHEMBL1255479, “Preclinical characterization of the antiviral activity of SCH 900518 (narlaprevir), a novel mechanism-based inhibitor of hepatitis C virus NS3 protease” (Antimicrob Agents Chemother, 2010):
Active and inactive are the calls of the source. The calls are words filed in the database; no cut-off is given here.

What was measured:
Hepatitis C virus [1] = experiment: Resistance index, ratio of EC50 for boceprevir-resistant Hepatitis C virus genotype 1b expressing NS3 protease D168V mutant to EC50 for wild type Hepatitis C virus genotype 1b after 3 days by RT-PCR method; assay type: functional, Hepacivirus hominis
Summary of the method: (§1)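 Replicons carrying mutant or wild-type NS3 protease treated 3 days; replicon RNA by real-time PCR against GAPDH. EC50 = concentration raising CT by 1 over projected baseline; EC90 = increase of 3.2. Index = mutant/wild-type fold increase, means of two or more experiments unless stated (some single experiment).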

Hepatitis C virus [2] = experiment: Ratio of Ki for boceprevir-resistant Hepatitis C virus genotype 1b NS3 protease R155K mutant to Ki for Hepatitis C virus genotype 1b NS3 protease; design: species or system Hepatitis C virus subtype 1b
Summary of the method: (§2)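 Recombinant single-chain NS3-NS4A protease (wild type or mutant) in a continuous spectrophotometric assay with chromogenic substrate acetyl-DTEDVVP(norvaline)-O-4-phenylazophenol. Absorbance followed over 60 min at several inhibitor concentrations. Progress curves fit to a modified Morrison equation; K*i derived using substrate concentration and Km. Values are mutant/wild-type fold increase, means of two or more experiments unless noted.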

Hepatitis C virus [3] = experiment: Antiviral activity against Hepatitis C virus genotype 1b assessed as log reduction in RNA level at 1.2 times EC90 after 14 days by RT-PCR method; assay type: functional, organism-based; conditions: Hepacivirus hominis
Summary of the method: (§3)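 Replicon cells kept on compound for up to 14 days, refreshed every 2–3 days and split at confluence. Replicon RNA by TaqMan: dCT = NS5B CT − GAPDH CT; ddCT = treated dCT − vehicle-control dCT; log RNA reduction = log(1/2^ddCT), with day 0 set to 0. Curve fit to one-phase exponential decay.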

Hepatitis C virus [4] = experiment: Resistance index, ratio of EC90 for Hepatitis C virus genotype 1b expressing NS3 protease T54A and A156T mutant to EC90 for wild type Hepatitis C virus genotype 1b after 3 days by RT-PCR method; assay type: functional, Hepacivirus hominis; summary of the method: as §1
[5] = Inhibition of Hepatitis C virus genotype 1a NS3 protease; design: species or system Hepatitis C virus subtype 1a
Summary of the method: (§4)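 Recombinant single-chain NS3-NS4A protease (genotypes 1a, 1b, 2a, 3a). Continuous spectrophotometric assay: enzyme added to an equal volume of buffer containing the chromogenic substrate acetyl-DTEDVVP(norvaline)-O-4-phenylazophenol. Absorbance was followed for 60 min at several inhibitor levels. Progress curves were fit to a modified Morrison equation. Overall K*i was derived from vs/vo versus [I], corrected using substrate concentration and Km.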

Hepatitis C virus [6] = experiment: Antiviral activity against Hepatitis C virus genotype 1b assessed as log reduction in RNA level at 5 times EC90 after 14 days by RT-PCR method; assay type: functional, organism-based; conditions: Hepacivirus hominis; summary of the method: as §3
Hepatitis C virus [7] = experiment: Resistance index, ratio of EC50 for boceprevir-resistant Hepatitis C virus genotype 1b expressing NS3 protease R155K mutant to EC50 for wild type Hepatitis C virus genotype 1b after 3 days by RT-PCR method; assay type: functional, Hepacivirus hominis; summary of the method: as §1
Hepatitis C virus [8] = experiment: Resistance index, ratio of EC50 for boceprevir-resistant Hepatitis C virus genotype 1b expressing NS3 protease A156T mutant to EC50 for wild type Hepatitis C virus genotype 1b after 3 days by RT-PCR method; assay type: functional, Hepacivirus hominis; summary of the method: as §1
Hepatitis C virus [9] = experiment: Ratio of Ki for boceprevir-resistant Hepatitis C virus genotype 1b NS3 protease V36A mutant to Ki for Hepatitis C virus genotype 1b NS3 protease; design: species or system Hepatitis C virus subtype 1b; summary of the method: as §2
Hepatitis C virus [10] = experiment: Resistance index, ratio of EC50 for boceprevir-resistant Hepatitis C virus genotype 1b expressing NS3 protease V36M and R155K mutant to EC50 for wild type Hepatitis C virus genotype 1b after 3 days by RT-PCR method; assay type: functional, Hepacivirus hominis; summary of the method: as §1
Hepatitis C virus [11] = experiment: Resistance index, ratio of EC50 for boceprevir-resistant Hepatitis C virus genotype 1b expressing NS3 protease A156S mutant to EC50 for wild type Hepatitis C virus genotype 1b after 3 days by RT-PCR method; assay type: functional, Hepacivirus hominis; summary of the method: as §1
Hepatitis C virus [12] = experiment: Ratio of Ki for boceprevir-resistant Hepatitis C virus genotype 1b NS3 protease A156T mutant to Ki for Hepatitis C virus genotype 1b NS3 protease; design: species or system Hepatitis C virus subtype 1b; summary of the method: as §2
Hepatitis C virus [13] = experiment: Ratio of Ki for boceprevir-resistant Hepatitis C virus genotype 1b NS3 protease T54S mutant to Ki for Hepatitis C virus genotype 1b NS3 protease; design: species or system Hepatitis C virus subtype 1b; summary of the method: as §2
Hepatitis C virus [14] = experiment: Ratio of Ki for boceprevir-resistant Hepatitis C virus genotype 1b NS3 protease T54S and R155K double-mutant to Ki for Hepatitis C virus genotype 1b NS3 protease; design: species or system Hepatitis C virus subtype 1b; summary of the method: as §2
Hepatitis C virus [15] = experiment: Resistance index, ratio of EC90 for Hepatitis C virus genotype 1b expressing NS3 protease T54A/S mutant to EC90 for wild type Hepatitis C virus genotype 1b after 3 days by RT-PCR method; assay type: functional, Hepacivirus hominis; summary of the method: as §1
Hepatitis C virus [16] = experiment: Resistance index, ratio of EC50 for boceprevir-resistant Hepatitis C virus genotype 1b expressing NS3 protease V36M mutant to EC50 for wild type Hepatitis C virus genotype 1b after 3 days by RT-PCR method; assay type: functional, Hepacivirus hominis; summary of the method: as §1
Hepatitis C virus [17] = experiment: Ratio of Ki for boceprevir-resistant Hepatitis C virus genotype 1b NS3 protease T54A mutant to Ki for Hepatitis C virus genotype 1b NS3 protease; design: species or system Hepatitis C virus subtype 1b; summary of the method: as §2
Hepatitis C virus [18] = experiment: Ratio of Ki for boceprevir-resistant Hepatitis C virus genotype 1b NS3 protease A156S mutant to Ki for Hepatitis C virus genotype 1b NS3 protease; design: species or system Hepatitis C virus subtype 1b; summary of the method: as §2
[19] = Inhibition of Hepatitis C virus genotype 2a NS3 protease; design: species or system Hepatitis C virus subtype 2a; summary of the method: as §4
Hepatitis C virus [20] = experiment: Ratio of Ki for boceprevir-resistant Hepatitis C virus genotype 1b NS3 protease D168V mutant to Ki for Hepatitis C virus genotype 1b NS3 protease; design: species or system Hepatitis C virus subtype 1b; summary of the method: as §2
Hepatitis C virus [21] = experiment: Ratio of Ki for boceprevir-resistant Hepatitis C virus genotype 1b NS3 protease F43C mutant to Ki for Hepatitis C virus genotype 1b NS3 protease; design: species or system Hepatitis C virus subtype 1b; summary of the method: as §2
[22] = Cytotoxicity against human HuH7 cells by MTS assay; assay type: cell-based, Huh-7
Hepatitis C virus [23] = experiment: Ratio of Ki for boceprevir-resistant Hepatitis C virus genotype 1b NS3 protease V36M mutant to Ki for Hepatitis C virus genotype 1b NS3 protease; design: species or system Hepatitis C virus subtype 1b; summary of the method: as §2
Hepatitis C virus [24] = experiment: Antiviral activity against Hepatitis C virus genotype 1b assessed as decrease in RNA level after 3 days by RT-PCR method; assay type: functional, Hepacivirus hominis; conditions: 72 h
Summary of the method: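 Genotype 1b replicon cells seeded on collagen I-coated plates; compound added 24 h post-seeding and incubated 3 days. Cells lysed; replicon RNA by real-time PCR (TaqMan) with GAPDH RNA as endogenous control. EC50 = concentration giving a CT increase of 1 over projected baseline CT; EC90 = increase of 3.2. Triplicate measurements.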

[25] = Inhibition of Hepatitis C virus genotype 3a NS3 protease; design: species or system Hepatitis C virus subtype 3a; summary of the method: as §4
Hepatitis C virus [26] = experiment: Inhibition of Hepatitis C virus genotype 1b NS3 protease; design: species or system Hepatitis C virus subtype 1b; summary of the method: as §4
Hepatitis C virus [27] = experiment: Ratio of Ki for boceprevir-resistant Hepatitis C virus genotype 1b NS3 protease V170A mutant to Ki for Hepatitis C virus genotype 1b NS3 protease; design: species or system Hepatitis C virus subtype 1b; summary of the method: as §2
Hepatitis C virus [28] = experiment: Resistance index, ratio of EC50 for boceprevir-resistant Hepatitis C virus genotype 1b expressing NS3 protease V170A mutant to EC50 for wild type Hepatitis C virus genotype 1b after 3 days by RT-PCR method; assay type: functional, Hepacivirus hominis; summary of the method: as §1
Hepatitis C virus [29] = experiment: Ratio of Ki for boceprevir-resistant Hepatitis C virus genotype 1b NS3 protease V36M and R155K double-mutant to Ki for Hepatitis C virus genotype 1b NS3 protease; design: species or system Hepatitis C virus subtype 1b; summary of the method: as §2
Hepatitis C virus [30] = experiment: Resistance index, ratio of EC90 for Hepatitis C virus genotype 1b expressing NS3 protease A156S mutant to EC90 for wild type Hepatitis C virus genotype 1b after 3 days by RT-PCR method; assay type: functional, Hepacivirus hominis; summary of the method: as §1
Hepatitis C virus [31] = experiment: Resistance index, ratio of EC50 for boceprevir-resistant Hepatitis C virus genotype 1b expressing NS3 protease T54A mutant to EC50 for wild type Hepatitis C virus genotype 1b after 3 days by RT-PCR method; assay type: functional, Hepacivirus hominis; summary of the method: as §1
Hepatitis C virus [32] = experiment: Resistance index, ratio of EC90 for Hepatitis C virus genotype 1b expressing NS3 protease A156T/V mutant to EC90 for wild type Hepatitis C virus genotype 1b after 3 days by RT-PCR method; assay type: functional, Hepacivirus hominis; summary of the method: as §1

Which results are given for `CCCC[C@H](NC(=O)[C@@H]1[C@@H]2[C@H](CN1C(=O)[C@@H](NC(=O)NC1(CS(=O)(=O)C(C)(C)C)CCCCC1)C(C)(C)C)C2(C)C)C(=O)C(=O)NC1CC1` [NARLAPREVIR]?
Ratio EC50 (Hepatitis C virus [1]): 1; Ratio Ki (Hepatitis C virus [2]): 8; Activity (Hepatitis C virus [3]): Active; Ratio (Hepatitis C virus [4]): >600; Ki [5]: 0.7 nM; Activity (Hepatitis C virus [6]): Active; Ratio EC50 (Hepatitis C virus [7]): 15; Ratio EC50 (Hepatitis C virus [8]): > 1000; Ratio Ki (Hepatitis C virus [9]): 5; Ratio EC50 (Hepatitis C virus [10]): 130; Ratio EC50 (Hepatitis C virus [11]): 70; Ratio Ki (Hepatitis C virus [12]): 3000; Ratio Ki (Hepatitis C virus [13]): 3; Ratio Ki (Hepatitis C virus [14]): 58; Ratio (Hepatitis C virus [15]): 10; Ratio EC50 (Hepatitis C virus [16]): 8; Ratio Ki (Hepatitis C virus [17]): 8; Ratio Ki (Hepatitis C virus [18]): 100; Ki [19]: 3 nM; Ratio Ki (Hepatitis C virus [20]): 1; Ratio Ki (Hepatitis C virus [21]): 8; CC50 [22]: > 25000 nM; Ratio Ki (Hepatitis C virus [23]): 3; EC90 (Hepatitis C virus [24]): 40 nM; Ki [25]: 7 nM; Ki (Hepatitis C virus [26]): 7 nM; Ratio Ki (Hepatitis C virus [27]): 6; Ratio EC50 (Hepatitis C virus [28]): 10; Ratio Ki (Hepatitis C virus [29]): 160; Ratio (Hepatitis C virus [30]): 30; Ratio EC50 (Hepatitis C virus [31]): 11; Ratio (Hepatitis C virus [32]): 500
